Experimental data published in ChEMBL document CHEMBL1143908, “Functionalized chalcones as selective inhibitors of P-glycoprotein and breast cancer resistance protein” (Bioorg Med Chem, 2008).

Key:
[1] = biological target: T1, ATP-dependent translocase ABCB1 (Homo sapiens, UniProt P08183); experiment: Inhibition of human multidrug resistant gene Pgp expressed in MDCK2 cells assessed as calcein-AM accumulation at 10 uM after 40 mins; format: cell-based; design: scale not given: the % may be the effect or the level left; conditions: mdck-ii
[2] = biological target: T2, Broad substrate specificity ATP-binding cassette transporter ABCG2 (Homo sapiens, UniProt Q9UNQ0); experiment: Inhibition of human BCRP mediated mitoxantrone accumulation in mitoxantrone resistant MCF7 cells at 5 uM by flow cytometry; format: cell-based; design: scale not given: the % may be the effect or the level left; conditions: mcf7, 5 µM
T2 sequence (Q9UNQ0 whole entry): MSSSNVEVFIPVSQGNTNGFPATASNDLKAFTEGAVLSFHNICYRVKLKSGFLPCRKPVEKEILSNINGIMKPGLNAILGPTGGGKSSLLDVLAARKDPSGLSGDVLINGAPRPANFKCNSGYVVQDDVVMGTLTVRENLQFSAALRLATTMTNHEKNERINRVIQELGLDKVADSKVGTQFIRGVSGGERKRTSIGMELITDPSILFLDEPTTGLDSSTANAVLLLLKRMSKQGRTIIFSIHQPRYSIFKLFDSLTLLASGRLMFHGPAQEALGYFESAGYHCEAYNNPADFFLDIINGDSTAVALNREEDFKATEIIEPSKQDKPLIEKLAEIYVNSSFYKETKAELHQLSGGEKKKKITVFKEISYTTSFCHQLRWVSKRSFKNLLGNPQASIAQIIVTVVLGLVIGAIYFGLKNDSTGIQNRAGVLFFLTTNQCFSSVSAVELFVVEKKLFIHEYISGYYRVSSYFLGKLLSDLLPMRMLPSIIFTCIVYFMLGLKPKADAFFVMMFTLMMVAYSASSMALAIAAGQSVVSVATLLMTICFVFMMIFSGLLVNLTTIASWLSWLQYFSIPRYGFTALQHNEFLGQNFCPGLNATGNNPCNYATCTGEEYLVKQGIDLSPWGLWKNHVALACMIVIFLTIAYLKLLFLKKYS
Outline: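 MCF-7/MX cells (selected in 250 nM mitoxantrone) trypsinized and resuspended at ~10^6 cells/ml in serum-free RPMI. Preincubated 15 min at 37 °C with compound (5 uM final) or vehicle (0.5% DMSO), then mitoxantrone 3 uM final added for 30 min. Stopped with ice-cold PBS and washed. Read by flow cytometry (488 nm excitation, 670 nm bandpass) as % area right of a marker set on MCF-7/WT autofluorescence (<5%). n = 4; FTC 10 uM as positive control.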

[3] = biological target: T2, Broad substrate specificity ATP-binding cassette transporter ABCG2; experiment: Inhibition of human BCRP mediated mitoxantrone accumulation in mitoxantrone resistant MCF7 cells at 10 uM by flow cytometry; format: cell-based; design: scale not given: the % may be the effect or the level left; conditions: mcf7, 10 µM
Outline: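 MCF-7/MX cells are maintained in 250 nM mitoxantrone, then trypsinized, washed in ice-cold PBS and resuspended in serum-free RPMI 1640. They are pre-incubated 15 min at 37 °C with compound or vehicle (0.5% v/v DMSO), then exposed to mitoxantrone (3 uM final) for 30 min. Uptake is stopped with ice-cold PBS and cells are washed. Flow cytometry uses 488 nm excitation and a 670 nm filter. The read-out is % area beyond a marker set on MCF-7/WT autofluorescence (<5%).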

[4] = biological target: T1, ATP-dependent translocase ABCB1; experiment: Inhibition of human wild type gene Pgp expressed in MDCK2 cells assessed as calcein-AM accumulation at 1 uM; format: cell-based; conditions: mdck-ii
Outline: (§1)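 MDCKII/WT or human MDR1-transfected MDCKII/MDR1 cells (passages 8-17) seeded at 5.0 x 10^4 cells/well and cultured 24 h. Washed, then preincubated 30 min at 37 °C with compound in DMSO-HBSS (≤1% DMSO). Calcein-AM added to 2 uM final, and fluorescence (ex 485/em 535 nm) read every 10 min over 40 min. Accumulation taken at 40 min relative to untreated MDCKII/MDR1, or scaled to the WT-minus-MDR1 fluorescence difference.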

[5] = tested on: MCF7; experiment: Antiproliferative activity against wild type human MCF7 cells after 72 hrs by MTT assay; format: functional, cell-based; conditions: MCF7, 72 h
Outline: (§2)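 MCF-7/WT and MCF-7/Adr cells (Adr line kept in medium with 10 uM doxorubicin; RPMI 1640, 10% FBS) exposed to compound for 72 h. MTT then added for 3 h, cells washed with PBS, and formazan dissolved in DMSO. Absorbance read at 590 nm, 3 determinations per concentration, IC50 derived from the concentration-response curve.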

[6] = biological target: T1, ATP-dependent translocase ABCB1; experiment: Inhibition of human multidrug resistant gene Pgp expressed in MDCK2 cells assessed as calcein-AM accumulation at 1 uM; format: cell-based; conditions: mdck-ii; outline: as §1
[7] = tested on: MCF7; experiment: Antiproliferative activity against adriamycin resistant human MCF7 cells after 72 hrs by MTT assay; format: functional, cell-based; conditions: MCF7, 72 h; outline: as §2
[8] = biological target: T2, Broad substrate specificity ATP-binding cassette transporter ABCG2; experiment: Inhibition of human BCRP mediated mitoxantrone accumulation in wild type MCF7 cells at 5 uM by flow cytometry; format: cell-based; design: scale not given: the % may be the effect or the level left; conditions: mcf7, 5 µM
[9] = biological target: P-gp (ABCB1), wild type (Homo sapiens, UniProt P08183); experiment: Inhibition of human wild type Pgp expressed in MDCK2 cells assessed as calcein-AM accumulation at 50 uM after 40 mins; format: cell-based, MDCK-II; conditions: MDCK2 cells expressing human wild type Pgp, probe calcein-AM; outline: as §1
Chain of P-gp (ABCB1), wild type (P08183 whole entry): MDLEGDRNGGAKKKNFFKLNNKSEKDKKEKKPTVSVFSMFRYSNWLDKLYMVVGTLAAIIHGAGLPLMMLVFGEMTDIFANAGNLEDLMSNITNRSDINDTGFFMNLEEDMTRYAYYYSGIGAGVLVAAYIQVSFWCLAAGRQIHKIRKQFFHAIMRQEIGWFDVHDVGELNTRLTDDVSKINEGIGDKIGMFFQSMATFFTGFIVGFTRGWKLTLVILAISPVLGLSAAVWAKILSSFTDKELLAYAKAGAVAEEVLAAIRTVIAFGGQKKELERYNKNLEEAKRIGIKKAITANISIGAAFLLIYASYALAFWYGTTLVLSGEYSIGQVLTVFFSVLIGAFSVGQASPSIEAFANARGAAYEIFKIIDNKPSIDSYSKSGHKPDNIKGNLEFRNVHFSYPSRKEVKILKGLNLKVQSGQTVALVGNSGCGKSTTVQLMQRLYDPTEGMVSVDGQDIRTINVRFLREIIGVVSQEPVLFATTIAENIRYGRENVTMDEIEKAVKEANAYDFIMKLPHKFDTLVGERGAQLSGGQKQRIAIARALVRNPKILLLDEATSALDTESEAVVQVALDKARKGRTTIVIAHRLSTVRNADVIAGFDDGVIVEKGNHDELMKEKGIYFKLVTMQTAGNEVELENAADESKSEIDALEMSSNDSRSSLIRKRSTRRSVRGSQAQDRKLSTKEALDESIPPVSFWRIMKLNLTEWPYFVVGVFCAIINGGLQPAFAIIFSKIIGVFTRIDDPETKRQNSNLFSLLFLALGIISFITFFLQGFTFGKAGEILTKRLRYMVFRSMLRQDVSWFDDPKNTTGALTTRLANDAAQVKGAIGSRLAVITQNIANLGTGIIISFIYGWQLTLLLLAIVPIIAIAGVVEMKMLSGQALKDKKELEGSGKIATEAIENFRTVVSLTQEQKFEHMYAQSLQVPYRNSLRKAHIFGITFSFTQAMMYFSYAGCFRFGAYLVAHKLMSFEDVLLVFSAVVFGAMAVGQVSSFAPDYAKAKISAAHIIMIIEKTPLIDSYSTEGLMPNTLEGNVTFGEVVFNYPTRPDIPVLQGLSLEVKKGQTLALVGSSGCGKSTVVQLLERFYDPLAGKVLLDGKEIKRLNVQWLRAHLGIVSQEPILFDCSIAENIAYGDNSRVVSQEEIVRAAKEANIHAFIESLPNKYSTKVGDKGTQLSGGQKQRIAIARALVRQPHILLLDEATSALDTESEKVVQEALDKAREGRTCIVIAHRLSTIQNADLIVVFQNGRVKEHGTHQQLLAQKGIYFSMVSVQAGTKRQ

T1 sequence (P08183 whole entry): as above

| Structure (SMILES) | Activity [1] [%] | also measured |
| --- | --- | --- |
| COc1ccc(/C=C/C(=O)c2ccc(N3CCCCC3)cc2)c(OC)c1 | 178 | – |
| CCN1CCC(c2cc(C(=O)/C=C/c3ccc(N4CCN(C)CC4)cc3)c(OC)cc2OC)CC1 | 120 | – |
| COc1ccc(C(=O)/C=C/c2ccc(Cl)cc2)c(OC)c1 | 101 | Activity [2]: 348.6% |
| COc1cc(OC)c(C2CCN(C)CC2)cc1C(=O)/C=C/c1cccnc1 | 170 | – |
| O=C(/C=C/c1ccccc1)c1ccc(N2CCCCC2)cc1 | 112 | – |
| CCN1CCC(c2cc(C(=O)/C=C/c3ccc(Cl)cc3)c(OC)cc2OC)CC1 | 247 | – |
| COc1cc(OC)c(C2CCN(C)CC2)cc1C(=O)/C=C/c1ccncc1 | 117 | – |
| COc1ccc(/C=C/C(=O)c2ccc(OC)c(OC)c2OC)c(OC)c1 | 174 | – |
| COc1ccc2c3c([nH]c2c1)[C@H](C=C(C)C)N1C(=O)[C@@H]2CCCN2C(=O)[C@@H]1C3 [FUMITREMORGIN] | – | Activity [3]: 274.5% |
| O=C(/C=C/c1ccccc1Cl)c1ccc(N2CCNCC2)cc1 | 139 | – |
| O=C(/C=C/c1ccc(Cl)cc1)c1ccc(N2CCCCC2)cc1 | 103 | – |
| CCN1CCC(c2cc(C(=O)/C=C/c3ccncc3)c(OC)cc2OC)CC1 | 151 | – |
| COc1cc(OC)c(N2CCN(C)CC2)cc1C(=O)/C=C/c1ccccc1Cl | 222 | – |
| COc1ccc(/C=C/C(=O)c2ccc(OC)cc2OC)c(OC)c1 | 172 | – |
| COc1ccc(C(=O)/C=C/c2ccc(C(F)(F)F)cc2)c(OC)c1 | 103 | – |
| CCN1CCC(c2cc(C(=O)/C=C/c3ccccc3)c(OC)cc2OC)CC1 | 256 | Activity [4]: Active; IC50 [5]: 4.8 µM; Activity [6]: Active; IC50 [7]: 6.1 µM |
| COc1cc(OC)c(N2CCN(C)CC2)cc1C(=O)/C=C/c1ccccc1 | 176 | – |
| COc1cc(OC)c(C2CCN(C)CC2)c(O)c1C(=O)/C=C/c1ccc(N2CCN(C)CC2)cc1 | 118 | – |
| COc1ccc(C(=O)/C=C/c2ccc(N3CCN(C)CC3)cc2)c(OC)c1 | 159 | – |
| COc1cc(OC)c(C2CCN(C)CC2)cc1C(=O)/C=C/c1ccccn1 | 164 | – |
| COc1cc(OC)c(N2CCN(C)CC2)cc1C(=O)/C=C/c1ccc(N2CCN(C)CC2)cc1 | 107 | – |
| O=C1c2c(O)ccc(O)c2C(=O)c2c(NCCNCCO)ccc(NCCNCCO)c21 [MITOXANTRONE] | – | Activity [8]: 439.2% |
| O=C(/C=C/c1ccc(Cl)cc1)c1ccc(N2CCNCC2)cc1 | 135 | – |
| COc1ccc(C2CCN(C)CC2)cc1C(=O)/C=C/c1ccccc1 | 178 | – |
| CCN1CCC(c2cc(C(=O)/C=C/c3ccccc3Cl)c(OC)cc2OC)CC1 | 280 | Activity [4]: Active; IC50 [5]: 2.6 µM; Activity [6]: Active; inhibition at 40 min, 50 µM [9]: > 100%; IC50 [7]: 3.6 µM |
| COc1cc(OC)c(C2CCN(C)CC2)cc1C(=O)/C=C/c1ccc(N2CCN(C)CC2)cc1 | 102 | – |
| COc1ccc(/C=C/C(=O)c2ccc(N3CCNCC3)cc2)c(OC)c1 | 216 | Activity [4]: Active; Activity [6]: Active; Activity [2]: 188.4%; IC50 [7]: 21.5 µM |
